OX1R antag-1: blocks the human orexin 1 receptor; AID 485270; OX1R-expressing cells, FRET antagonist read-out; O43613; 330,000 compounds, 1.8% hits; inhibition, % at 6.6 µM; in the data active means inhibition mostly above about 38%, no sharp cut-off; inactive means mostly below about 40%;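 further: 0% = agonist challenge alone and 100% = reference antagonist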
Target sequence (O43613 whole entry, looked up): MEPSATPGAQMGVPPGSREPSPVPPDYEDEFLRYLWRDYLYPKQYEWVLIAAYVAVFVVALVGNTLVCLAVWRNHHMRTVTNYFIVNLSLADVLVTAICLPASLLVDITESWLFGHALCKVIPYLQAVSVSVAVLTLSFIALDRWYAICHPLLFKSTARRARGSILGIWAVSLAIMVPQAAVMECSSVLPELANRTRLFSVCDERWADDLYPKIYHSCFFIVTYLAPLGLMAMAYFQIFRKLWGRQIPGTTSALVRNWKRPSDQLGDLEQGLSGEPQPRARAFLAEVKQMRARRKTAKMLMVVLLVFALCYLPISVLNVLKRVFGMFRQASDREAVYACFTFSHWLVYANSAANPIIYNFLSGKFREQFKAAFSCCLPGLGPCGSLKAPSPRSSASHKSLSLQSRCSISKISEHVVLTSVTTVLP
CHO parental Ca: counter-screen for OX1R antagonists: effect in parental CHO cells; 330,000 compounds, 0.63% hits; inhibition, % at 5.6 µM; parental CHO-K1, ATP-induced calcium, Fluo-8 fluorescence;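 active means inhibition above that plate's mean sample inhibition plus 3 SD, cut at about 26% in these data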;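 further: 0% = ATP-challenged DMSO wells and 100% = DMSO wells without ATP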
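Test system: parental CHO cells; detection: calcium-sensitive Fluo-8 fluorescence; evaluation: percent inhibition of calcium signal; also added: ATP as calcium-mobilizing challenge; repeats: one well per compound; control set: ATP-challenged DMSO wells low, unchallenged DMSO wells high; compound: single nominal dose of 5.6 µM per compound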
GalR3 antagonist: blocks the human galanin receptor 3. HEK293 GalR3-CNG cAMP membrane potential fluorescence; galR3 body fused to GalR1 C-terminus. inhibition, % at 3 µM. 360,000 compounds, 0.44% hits;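 active means inhibition above the screen-wide average plus 3 SD, cut at about 13% in these data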;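 further: forskolin and galanin both at EC90 stimulate the cells; cAMP rise reported by CNG channel membrane potential dye signal; 0% = forskolin plus galanin with DMSO and 100% = forskolin alone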
GPR7 antagonist: human neuropeptides B/W receptor 1 antagonism; P48145; GPR7-expressing cells, fluorescence antagonist assay; inhibition, % at 4.4 µM; 290,000 compounds, 1.1% hits; AID 1861; in the data active means inhibition above about 16%, passing the limit was not always enough;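 further: cells stimulated with the agonist NPW; 0% = agonist with vehicle and 100% = vehicle without agonist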
OX1R antag-2: blocks the human orexin 1 receptor; O43613; CHO/OX1R cells, Fluo-8 calcium fluorescence, orexin A; inhibition, % at 5 µM; 330,000 compounds, 0.43% hits;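 active means inhibition above its plate's threshold, mean inhibition of all tested compounds on the plate plus 3 SD, cut at about 37% in these data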;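 further: 0% = orexin A challenge wells and 100% = SB-334867-A antagonist wells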
Numbers without * were called inactive; . = not tested or not shown. Compounds with a hit are over-represented: about 3.1% of the library has one in this group of screens.

SMILES	OX1R antag-1	CHO parental Ca	GalR3 antagonist	GPR7 antagonist	OX1R antag-2
CCN(CC)S(=O)(=O)c1ccc(O)c(NC(=O)c2cc(-c3cc(OC)c(OC)c(OC)c3)nc3ccccc23)c1	68*	5	.	-14	9
CCCCN(C=O)c1c(CC)nc2c(OCCOc3ccccc3)cccn12	.	.	-6	.	.
COc1cc(/C=C2\SC(=Nc3ccccc3)NC2=O)cc(Cl)c1O	49*	39*	-9	18	61*
CSCCC(C(=O)NC1CCCC1)n1c(-c2ccccn2)nc2ccccc21 (centres undefined)	.	.	-8	.	.
Cc1occc1C(=O)N=Nc1c(O)n(C)c2ccccc12	37	-9	-3	-11	-17
CCN(CC)c1ccc(/C=C(\C#N)C(=O)c2ccc(Br)cc2)cc1	13	54*	-6	9	78*
C=CC[C@]12C[C@@]3(O[C@H](c4ccc(C(F)(F)F)cc4)N=C3C[C@H](c3ccc(OC)cc3)[C@H]1C)N(Cc1ccncc1)C2=O	.	.	-7	.	.
CCn1c(SCc2nc(-c3ccccc3)no2)nc2ccccc21	54*	-10	0	-12	1
CCNC(=S)Nc1ccc2c(c1)c(=O)n(C)n2-c1ccc(C(C)(C)C)cc1	.	.	-5	.	.
COc1ccc2oc(=O)c(C(=O)NCC3CCCO3)cc2c1 (centres undefined)	61*	-10	-3	4	-10
O=C(COc1cccc(NC(=O)c2ccccc2)c1)c1ccc(F)cc1	10	-13	-1	-4	-29
COc1cc(/C=C2/SC(=O)NC2=O)ccc1OCc1ccccc1	54*	-7	-4	3	-19
CCOc1ccccc1-c1nc(-c2ccc(NC(=O)Cc3ccc(OC)cc3)cc2)no1	22	4	-2	-10	-5
CC(=O)c1cccc(NC(=O)C2CCCN(S(=O)(=O)c3cccc4cccnc34)C2)c1 (centres undefined)	55*	-10	-1	-13	-11
COc1ccc(C(=O)c2ccc(N(C)C)cc2)c2ccccc12	22	33*	-6	13	58*
COCCCNC1=C(Cl)C(=O)c2ccccc2C1=O	56*	-7	-3	-8	-1
COc1ccc(C(=O)Nc2cccc3ccccc23)cc1	22	-11	-12	10	-10
Cc1ccc(-c2csc(NC(=O)c3cc([N+](=O)[O-])ccc3N3CCOCC3)n2)cc1	0	1	0	-3	-9
Cc1nc2ccc(S(=O)(=O)CCC(=O)NCCc3ccccc3)cc2s1	.	.	0	.	.
COc1ccccc1CCNC(=O)Cn1ccc2cc(S(=O)(=O)N3CCC(C)CC3)ccc21	22	5	1	7	11
COc1ccc2noc3c2c1C(=O)c1ccccc1-3	100*	51*	-3	.	51*
O=C(Cn1cc([N+](=O)[O-])nc1[N+](=O)[O-])N1CCN(c2ccccc2)CC1	48*	9	-6	-7	-7
O=C(NNC(=O)C1CCCC1)c1cc([N+](=O)[O-])cc([N+](=O)[O-])c1	38*	-3	-8	.	-3
Cc1ccc(C)c(S(=O)(=O)N2CCCC2CNC(=O)C(=O)NCc2ccco2)c1 (centres undefined)	14	2	-4	.	-29
COc1ccc(/C=N/NC(=O)CN(c2ccc(OC)cc2)S(=O)(=O)c2ccccc2)cc1	16	-13	-3	-17	-41
SMILES	OX1R antag-1	CHO parental Ca	GalR3 antagonist	GPR7 antagonist	OX1R antag-2
N#Cc1cc2c(=O)n3ccccc3nc2n(CCCN2CCOCC2)c1=O	54*	2	-6	-2	-27
Cc1cccc(CS(=O)(=O)c2nnc([C@H](Cc3ccccc3)NC(=O)OC(C)(C)C)o2)c1	17	67*	.	8	57*
CCc1ccc(N=C2NC(=O)/C(=C/c3cc(OC)c(O)c(OC)c3)S2)cc1	.	.	-3	-15	.
O=C(Cn1cnc2ccccc2c1=O)N1CCN(c2ccccc2)CC1	21	-11	-5	-10	-35
COc1cc(/C=N/Nc2snc(SC)c2C#N)ccc1O	81*	-11	-6	21	45
O=C(Nc1ccc2c(c1)OCO2)c1cc(-c2ccc(O)cc2)on1	18	39*	-7	-5	-13
Cc1ccc(-n2c(-c3ccccc3)cc(/C=N/NC(=O)CC#N)c2-c2ccccc2)cc1	10	3	2	-9	-21
COc1cc(Cn2c3ccc(NC(=O)CCc4ccc(O)cc4)cc3c(=O)n2C)ccc1F	.	.	-4	.	.
CC(C)N1CCC(C)(C(=O)Nc2ccc(Cl)c(Cl)c2)C1 (centres undefined)	.	.	-5	.	.
COc1ccc(C(=O)c2cnc(/N=C/N(C)C)s2)cc1	46*	4	-4	-2	-10
CCOC(=O)CCCCCC(=O)Nc1ccc2c(c1)C(=O)N([C@H](C)CO)C[C@@H](C)[C@@H](CN(C)S(=O)(=O)c1ccc(C)cc1)OCCCC[C@H](C)O2	.	.	-2	.	.
O=C(CCCOc1ccc(Br)cc1)Nc1ccc(S(=O)(=O)N2CCOCC2)cc1	14	35*	-4	.	27
Cc1ccc2c(c1)/C(=N/OS(=O)(=O)c1ccccc1)CCS2	13	-10	-2	-8	-6
COC(=O)C1=C(C)N(Cc2ccc(C(F)(F)F)cc2)C(=NCc2ccccc2C(F)(F)F)NC1c1ccc(C(F)(F)F)cc1 (centres undefined)	.	.	0	.	.
O=C(NN=Cc1ccco1)C(=O)Nc1cccc(C(F)(F)F)c1	.	.	-6	.	.
Cc1nc(SCc2nc3ccc([N+](=O)[O-])cc3[nH]2)c2oc3ccccc3c2n1	16	-27	-3	.	-18
CCn1c(SCc2nc(CC(=O)Nc3ccccc3OC)no2)nnc1-c1cccs1	70*	-16	-4	-9	-6
O=C(NC1CCCC1)c1nc(-c2ccco2)oc1-c1ccccc1	.	.	-10	.	.
O=C(NCc1ccccc1)C(c1ccccc1)n1c(-c2ccccn2)nc2ccccc21 (centres undefined)	.	.	-10	.	.
O=C(NCc1cccnc1)c1cc(C2CCCCN2C(=O)c2ccc3ccccc3c2)on1 (centres undefined)	.	.	-8	.	.
CN(C)c1ccc(/C=C/C(=O)c2ccccc2O)cc1	19	38*	-4	0	14
Clc1cccc(-c2nc(NCc3cccnc3)c3ccccc3n2)c1	64*	-12	-6	2	10
O=C(NCC(c1ccco1)N1CCCCC1)c1ccc2c(c1)S(=O)(=O)c1ccccc1C2=O (centres undefined)	63*	-28	-6	5	-44
CCN1/C(=C/C=C/C=C/C=C/c2sc3ccccc3[n+]2CC)Sc2ccccc21	0	1	-13	2	0

Assay outcomes: PubChem, The Scripps Research Institute Molecular Screening Center
